Yeast life ext = yeast lifespan extension; S. cerevisiae growth with nicotinamide, OD615; deaD strain in restrictive glucose medium; AID 775; actives 0.68% (n = 130,000); inhibition of the nicotinamide effect, % at 10 µM;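 active means inhibition above a set limit, placed 3 SD over the median of all compounds, cut at about 26% in these data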
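Assay system: engineered S. cerevisiae DeaD replicative-lifespan strain, galactose-grown log-phase cells; medium: restrictive CSMM-D dextrose medium; also added: nicotinamide, 1.5 mM, co-present with compound; schedule: 48 h compound exposure at 30 °C, humidified; detection: absorbance at 615 nm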
RAM inhibit = inhibitors of the yeast RAM network; S. cerevisiae dse1pr::URA3 reporter, 5-FOA growth OD615, 2 d; analog-sensitive cbk1-as2 kinase mutant strain; inhibition, % at 50 µM; actives 1.8% (n = 190,000); AID 868;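 active means inhibition above a set limit, 3 SD over mean compound inhibition, cut at about 8.4% in these data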;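 further: inhibition rescues growth on 5-FOA so higher OD means more RAM inhibition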
BB579 growth dn = reduces growth of yeast BB579 in restrictive medium | actives 0.51% (n = 140,000) | inhibition, % at 10 µM | S. cerevisiae BB579 growth, OD615, 48 h;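 active means inhibition above a set limit, 3 SD over the mean compound inhibition, cut at about 44% in these data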
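System: DeaD yeast strain BB579; buffer or medium: CSMM-D dextrose restrictive medium; technique: OD at 615 nm; schedule: 4 h cell preincubation, 48 h compound exposure, 30 °C humidified; doses: single 10 µM dose; controls: amphotericin B 10 µg/mL, positive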
Phagocytosis inh = macrophage phagocytosis inhibition; J774A.1 macrophage IgG-bead phagocytosis, imaging; actives 0.07% (n = 110,000); inhibition, % at 5 µM; AID 1029;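 active means inhibition above the mean of the plate negative controls plus 5 SD, cut at about 13% in these data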;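 further: phagocytic index as fraction of beads internalized from green versus red external bead signal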
Measles CPE = protection of cells from measles virus; Measles virus-infected cells, CPE protection, absorbance; protection (pct of control), % at 4 µM; actives 1.5% (n = 140,000); AID 841; in the data active means protection mostly above about 24%, no sharp cut-off; inactive means mostly below about 26%
RAM efflux-def = RAM network inhibitors in efflux-deficient yeast | 1,200 tested, under 10 active | max inhibition, % | S. cerevisiae efflux-deficient reporter strain, 5-FOA growth OD615, 2 days | shares compounds with RAM inhibit; call rule not given here
Numbers stand for hits. Rows were chosen to be rich in hits. Some 3.6% of all compounds tested hit in one or more screens of this group.

CCO[C@H]1OC(C(=O)N2CCCCCCC2)=C[C@@H](C)[C@@H]1CCCO was read as RAM inhibit inactive.
O=S(=O)(Nc1cccc(-c2nc3cccnc3s2)c1)c1ccc2c(c1)OCCO2 was read as Yeast life ext inactive, RAM inhibit inactive, BB579 growth dn inactive, Phagocytosis inh inactive and Measles CPE inactive.
For CCCCCCOC(=O)C(C#N)c1nc2ccccc2nc1N1CCCCC1 (stereo not given) the results were Yeast life ext inactive, RAM inhibit 24, BB579 growth dn inactive, Phagocytosis inh inactive, Measles CPE inactive and RAM efflux-def inactive.
For CC(=O)NC(Cc1ccccc1)C(=O)OCC(=O)c1ccc(Cl)cc1 (stereo not given) the results were Yeast life ext inactive, RAM inhibit inactive, BB579 growth dn inactive, Phagocytosis inh inactive and Measles CPE inactive.
`CC1=C(C)/C(=N\OS(=O)(=O)c2ccccc2)C=CC1=O` gave Yeast life ext inactive, RAM inhibit inactive, BB579 growth dn 100 and Measles CPE inactive.
`COc1ccc(N=Cc2c(O)ccc3ccccc23)cc1` gave RAM inhibit inactive.
Screening O=C(COc1ccccc1-c1ccccc1)N/N=C/c1ccncc1 returned RAM inhibit inactive.
`CCN(CC)S(=O)(=O)c1ccc(NC(=O)CCC2CCCCC2)cc1` gave Yeast life ext inactive, RAM inhibit 11.6, BB579 growth dn inactive, Phagocytosis inh inactive, Measles CPE inactive and RAM efflux-def inactive.
Cc1oc(/N=C/c2c(O)ccc3ccccc23)c(C#N)c1C was read as Phagocytosis inh inactive.
For Cc1cc(Nc2ccccc2)n(C(=O)c2ccc(Cl)cc2)n1 the results were RAM inhibit inactive, BB579 growth dn inactive and Measles CPE 44.
COc1ccc(N2CCN(C(CNS(C)(=O)=O)c3ccco3)CC2)cc1 (stereo not given) was read as RAM inhibit inactive.
Screening CCOC(=O)c1c(C)[nH]c(C(=O)Cn2nnc(-c3ccccc3)n2)c1C returned Yeast life ext inactive, RAM inhibit 8.9, BB579 growth dn inactive, Phagocytosis inh inactive and Measles CPE inactive.
Screening O=C(NC1CCCCC1)c1ccc(CNc2ccccc2)o1 returned Yeast life ext inactive, RAM inhibit inactive, BB579 growth dn inactive, Phagocytosis inh inactive and Measles CPE 36.
Cc1ccc(OCCN2CCN(CC(O)Cn3c4ccccc4c4ccccc43)CC2)cc1 (stereo not given) was read as Yeast life ext inactive, RAM inhibit inactive, BB579 growth dn inactive, Phagocytosis inh inactive and Measles CPE inactive.
Screening CCNc1oc(COc2cccc(C)c2)nc1C#N returned Yeast life ext inactive, RAM inhibit inactive, BB579 growth dn inactive, Phagocytosis inh inactive and Measles CPE 38.
O=C(NN1C(=O)c2ccccc2NC1c1ccccc1OCc1ccccc1)c1ccncc1 (stereo not given) was read as Yeast life ext 29, RAM inhibit inactive, BB579 growth dn inactive, Phagocytosis inh inactive and Measles CPE inactive.
For CSCC[C@H](NC(=O)COc1ccc(Cl)cc1)c1nc2ccccc2[nH]1 the results were Yeast life ext inactive, RAM inhibit inactive, BB579 growth dn inactive, Phagocytosis inh inactive and Measles CPE inactive.
Screening Nc1ccc(C(=O)OCC(=O)Nc2cc([N+](=O)[O-])ccc2F)cc1 returned Yeast life ext inactive, RAM inhibit inactive, BB579 growth dn inactive, Phagocytosis inh inactive and Measles CPE inactive.
COCCn1c(=NC(=O)c2sc3ccccc3c2Cl)sc2cc(S(N)(=O)=O)ccc21 was read as Yeast life ext inactive, RAM inhibit 16, BB579 growth dn inactive, Phagocytosis inh inactive, Measles CPE inactive and RAM efflux-def inactive.
O=C(c1ccc(N2CCCCC2)c([N+](=O)[O-])c1)N1CCOCC1 was read as Yeast life ext inactive, RAM inhibit inactive, BB579 growth dn inactive, Phagocytosis inh inactive and Measles CPE inactive.
`CSc1ccc(Cl)c(C(=O)NCCOc2cc(C)ccc2C(C)C)c1` gave Yeast life ext inactive, RAM inhibit 12.8, BB579 growth dn inactive, Measles CPE inactive and RAM efflux-def inactive.
Screening CCCn1c(=O)c(C(=O)Nc2ccccc2C(=O)OCC)c(O)c2ccccc21 returned Yeast life ext inactive, RAM inhibit 15.6, BB579 growth dn inactive, Phagocytosis inh inactive, Measles CPE inactive and RAM efflux-def inactive.
For CCOC(=O)C1=C(N)OC2=C(C(=O)CCC2)C1c1sccc1C (stereo not given) the results were Yeast life ext 47, RAM inhibit inactive, BB579 growth dn inactive, Phagocytosis inh inactive and Measles CPE inactive.
`O=C(CN(Cc1ccccc1)S(=O)(=O)c1cccc(C(F)(F)F)c1)NC1CCCCC1` gave Yeast life ext inactive, RAM inhibit 8.8, BB579 growth dn inactive, Phagocytosis inh inactive and Measles CPE inactive.
Cc1ccc(S(=O)(=O)NCCC(c2ccccc2)c2ccco2)cc1 (stereo not given) was read as Yeast life ext inactive, RAM inhibit 14, BB579 growth dn inactive, Phagocytosis inh inactive, Measles CPE inactive and RAM efflux-def inactive.
`O=C(c1ccc2c(c1)OCO2)C1CCCN(C2CCN(CCc3ccccc3)CC2)C1` (stereo not given) gave RAM inhibit inactive.
`CCCCNS(=O)(=O)c1ccc(NS(=O)(=O)c2c(C)cc(C)cc2C)cc1` gave Yeast life ext inactive, RAM inhibit 12, BB579 growth dn inactive, Phagocytosis inh inactive, Measles CPE inactive and RAM efflux-def inactive.
For CCc1ccccc1NC(=O)/C(C#N)=C/c1ccc(Sc2ccccc2)o1 the results were Yeast life ext inactive, RAM inhibit 16, BB579 growth dn inactive, Phagocytosis inh inactive, Measles CPE inactive and RAM efflux-def inactive.
CCOC(=O)NC(=O)CSc1nnnn1-c1ccc(Cl)cc1 was read as Yeast life ext inactive, RAM inhibit inactive, BB579 growth dn inactive and Measles CPE inactive.
Screening CCc1cc[n+](-c2nc([O-])sc2C=O)cc1 returned Yeast life ext inactive, RAM inhibit inactive, BB579 growth dn inactive, Phagocytosis inh inactive and Measles CPE inactive.
COc1ccc(OCC(=O)NC(=S)Nc2ccccc2F)cc1 was read as Yeast life ext inactive, RAM inhibit inactive, BB579 growth dn inactive, Phagocytosis inh inactive and Measles CPE inactive.

Bioassay records deposited in PubChem BioAssay by several laboratories.
